In brackets after ≈: the same amount, converted by molar mass.
Legend:
[1] = tested on: Plasmodium falciparum; assay: Antimalarial activity against Plasmodium falciparum K1; assay type: functional, organism-based
Method in brief: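 P. falciparum K1 (multidrug-resistant) cultured with compound at serial dilutions; growth measured as percentage reduction versus untreated controls; IC50 derived by probit analysis. Only compounds active in the preliminary single-concentration screen went on to this step.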

[2] = tested on: Plasmodium falciparum; assay: Antimalarial activity against Plasmodium falciparum K1 at 50 ug/mL; assay type: functional
Method in brief: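 Preliminary screen against P. falciparum K1 at two concentrations, printed as 50 and 2.5 (unit unclear). Parasite growth given as percentage reduction versus untreated controls.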

[3] = tested on: HCT-8; assay: Cytotoxicity against human HCT8 cells after 72 hrs by MTT assay; assay type: functional, cell-based
Method in brief: (§1)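 Human tumour lines were grown in RPMI 1640 with 10% fetal bovine serum and 1% antibiotics at 37 °C under 5% CO2. Plating densities were 0.7 × 10⁵ for HCT-8, 0.6 × 10⁵ for SF-295 and 0.3 × 10⁶ for HL-60. Samples came from a 5 mg/mL DMSO stock and were incubated 72 h. MTT read at 550 nm; growth inhibition relative to […]. Triplicate, two independent experiments.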

[4] = tested on: SF-295; assay: Cytotoxicity against human SF295 cells after 72 hrs by MTT assay; assay type: functional, cell-based; method in brief: as §1
[5] = tested on: MDA-MB-435; assay: Cytotoxicity against human MDA-MB-435 cells after 72 hrs by MTT assay; assay type: functional, cell-based
[6] = tested on: HL-60; assay: Cytotoxicity against human HL60 cells after 72 hrs by MTT assay; assay type: functional, cell-based; details: HL-60, 72 h; method in brief: as §1

`CCN(CC)CCCC(C)Nc1ccnc2cc(Cl)ccc12` (stereo unspecified) [CHLOROQUINE PHOSPHATE] was tested, and the IC50 [1] was 890 nM.
For `C=C[C@@](C)(O)CC/C=C(/C)CCC=C(C)C` [NEROLIDIOL], the inhibition at 50 µg/mL [2] was 50%, the IC50 ([3]; hct-8) was “Not Active” and the IC50 ([4]; sf-295) was “Not Active”. For the same compound, the IC50 ([5]; mda-mb-435) was “Not Active”.
Work on `Oc1ccccc1O` [CATECHOL] yielded an IC50 [1] of 80600 nM, an IC50 [6] of 1.08 µg/mL (≈ 9.81 µM) and an IC50 ([3]; Homo sapiens, HCT-8, 72 h, read-out: IC50) of 13.5 µg/mL (≈ 123 µM). It also gave an IC50 ([4]; Homo sapiens, SF-295, 72 h, read-out: IC50) of 12.9 µg/mL (≈ 117 µM) and an IC50 ([5]; Homo sapiens, MDA-MB-435, 72 h, read-out: IC50) of over 25 µg/mL.
Work on `C=C[C@H]1CN2CC[C@H]1C[C@H]2[C@H](O)c1ccnc2ccc(OC)cc12` [QUININE] yielded an IC50 [1] of 12 nM.

Source: ChEMBL document CHEMBL1158370, “New antimalarial and cytotoxic 4-nerolidylcatechol derivatives” (Eur J Med Chem, 2009)
